Assay outcomes: PubChem BioAssay, Broad Institute
A1 apoptosis 2: blocks A1, raising caspase activity | MEF A1-2A-BIM cells, caspase-Glo luminescence, 3 h; percent of clofoctol response, DMSO zero | caspase activation, % (concentration not given with the values) | 24,000 tested, under 10 active | AID 2465; in the data active = caspase activation above about 5.9%
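Test system – A1-2A-BIM-expressing MEF cells · Input – 2500 cells/well · Medium – RPMI-1640 growth medium with 10% FBS · Compound dosing – 50 nL pinned compound · Timing – 3 h compound exposure at 37 °C · Technique – Caspase-Glo luminescence (DEVD substrate) · Evaluation – Caspase-3/7 activity from luminescence increase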
INS-1E ATP HTS: INS-1E beta cell protection from cytokine death; INS-1E cytokine-induced death, ATP luminescence, 48 h; normalised: neutral wells 0, positive control 100; protection from cytokine-induced ATP loss, % at 10 µM; 0.1% of 20,000 active;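 active = mean replicate protection from cytokine-induced ATP loss at least 50% and at least 75% of replicates each reaching 50%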
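Assay system – rat INS-1E insulinoma cell line · Quantity – 8000 cells per well · Buffer or medium – RPMI without phenol red, 5% FBS · Schedule – 48 h co-treatment, 10 min post-lysis read · Technique – luminescent ATP assay (CellTiter-Glo)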
T cruzi intra: inhibitors of intracellular Trypanosoma cruzi. intracellular Trypanosoma cruzi in host cells, plate reader. activity score (inhibition), % at 5.01 µM. 4.9% of 22,000 active; in the data active = activity score above about 55%;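 note: parasites and compound incubated about four days before reading; 0% = median of neutral control wells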
* marks the source's active call; other numbers are inactive results; . = not tested or not shown. The entries come from a sample that favours hits as a whole.

SMILES	A1 apoptosis 2	INS-1E ATP HTS	T cruzi intra
C[C@@H]1CN([C@@H](C)CO)C(=O)c2cccc(NC(=O)c3ccncc3)c2O[C@H]1CN(C)CC1CC1	-2	11	41
C[C@@H]1CN([C@@H](C)CO)C(=O)Cc2cc(NS(=O)(=O)c3ccc(Cl)cc3)ccc2O[C@@H]1CN(C)Cc1ccc(Cl)c(Cl)c1	0	-17	61*
COc1ccc(CN(C)C[C@H]2Oc3ccc(NS(=O)(=O)c4ccc(Cl)cc4)cc3CC(=O)N([C@H](C)CO)C[C@H]2C)cc1	-1	-5	71*
C[C@@H]1CCCCO[C@@H](CN(C)Cc2ccc(Cl)c(Cl)c2)[C@@H](C)CN([C@H](C)CO)C(=O)c2cc(NS(=O)(=O)c3ccccc3)ccc2O1	.	-69	66*
C[C@H](CO)N1C[C@H](C)[C@@H](CN(C)CC2CCCCC2)Oc2c(NC(=O)c3ccncc3)cccc2C1=O	.	-6	57*
COC(=O)CCCCCCC(=O)N/N=C/c1cc(Br)cc([N+](=O)[O-])c1O	0	-11	11
COc1ccc(CN(C)C[C@H]2Oc3ccc(NS(=O)(=O)c4cn(C)cn4)cc3C(=O)N([C@@H](C)CO)C[C@H]2C)cc1	0	-1	17
C[C@@H]1CN([C@H](C)CO)C(=O)Cc2cc(NC(=O)Nc3ccc(F)cc3)ccc2O[C@H]1CN(C)Cc1ccc(-c2ccccc2)cc1	1	-72	74*
C[C@H]1CN([C@@H](C)CO)C(=O)Cc2cc(NS(=O)(=O)c3ccccc3)ccc2O[C@H]1CN(C)Cc1ccc(Cl)c(Cl)c1	0	-29	25
C[C@@H]1CCCCO[C@@H](CN(C)Cc2ccc(Cl)c(Cl)c2)[C@H](C)CN([C@H](C)CO)C(=O)c2cc(N(C)C)ccc2O1	1	.	.
C[C@@H]1CN([C@@H](C)CO)C(=O)c2cccc(NC(=O)NC3CCCCC3)c2O[C@@H]1CN(C)Cc1ccc(Cl)c(Cl)c1	-1	-18	-52
C[C@@H]1CN([C@H](C)CO)C(=O)Cc2cc(NC(=O)Cc3cn(C)c4ccccc34)ccc2O[C@H]1CN(C)Cc1ccc(C(F)(F)F)cc1	0	3	63*
C[C@H]1CN([C@@H](C)CO)C(=O)c2cccc(NC(=O)Nc3ccc(C(F)(F)F)cc3)c2O[C@H]1CN(C)C(=O)Nc1ccc(C(F)(F)F)cc1	.	-3	48
C[C@@H]1CN([C@H](C)CO)C(=O)Cc2cc(NC(=O)CCN3CCOCC3)ccc2O[C@H]1CN(C)CC1CCCCC1	.	3	-72
COc1ccc(CN(C)C[C@@H]2Oc3ccc(NS(=O)(=O)c4ccc(C)cc4)cc3CC(=O)N([C@@H](C)CO)C[C@H]2C)cc1	-1	.	.
C[C@H](CO)N1C[C@H](C)[C@@H](CN(C)CC2CC2)Oc2c(NC(=O)Nc3ccc4c(c3)OCO4)cccc2C1=O	0	-5	58*
Cc1noc(C)c1NC(=O)Nc1cccc2c1O[C@@H](CN(C)Cc1ccc(C(=O)Nc3ccccc3N)cc1)[C@H](C)CN([C@H](C)CO)C2=O	.	0	42
C[C@H](CO)N1C[C@H](C)[C@H](CN(C)S(C)(=O)=O)Oc2ncc(C#Cc3ccc(C(F)(F)F)cc3)cc2C1=O	0	.	17
C[C@@H]1CN([C@H](C)CO)C(=O)Cc2cc(NS(=O)(=O)c3ccc(F)cc3)ccc2O[C@H]1CN(C)Cc1ccc(-c2ccccc2)cc1	.	-13	62*
Cc1noc(C)c1S(=O)(=O)Nc1cccc2c1O[C@H](CN(C)Cc1ccc3c(c1)OCO3)[C@H](C)CN([C@@H](C)CO)C2=O	0	1	-26
C[C@@H]1CN([C@@H](C)CO)C(=O)c2cccc(NC(=O)Nc3ccc(C(F)(F)F)cc3)c2O[C@@H]1CN(C)Cc1ccc(Oc2ccccc2)cc1	.	-92	87*
C[C@@H]1CN([C@@H](C)CO)C(=O)c2cc(NS(=O)(=O)c3ccc(F)cc3)ccc2O[C@H]1CN(C)S(=O)(=O)c1ccccc1	-1	-10	7
COc1cccc(S(=O)(=O)N(C)C[C@@H]2Oc3ncc(C#Cc4cccc(F)c4)cc3C(=O)N([C@H](C)CO)C[C@@H]2C)c1	.	.	65*
C[C@@H]1CN([C@H](C)CO)C(=O)c2cccc(NC(=O)c3nc4ccccc4s3)c2O[C@@H]1CN(C)Cc1ccc(C(=O)Nc2ccccc2N)cc1	0	.	.
C[C@H](CO)N1C[C@H](C)[C@@H](CN(C)Cc2ccccc2)Oc2ccc(NS(=O)(=O)c3ccc(F)cc3)cc2CC1=O	0	.	.
SMILES	A1 apoptosis 2	INS-1E ATP HTS	T cruzi intra
C[C@@H]1CCCCO[C@@H](CN(C)Cc2ccccc2)[C@@H](C)CN([C@H](C)CO)C(=O)c2cc(NC(=O)Nc3ccc(C(F)(F)F)cc3)ccc2O1	.	-40	71*
CNC[C@H]1Oc2ccc(NS(=O)(=O)c3ccc(OC)cc3)cc2CC(=O)N([C@@H](C)CO)C[C@@H]1C	0	-6	-16
C[C@H](CO)N1C[C@H](C)[C@H](CN(C)Cc2ccc(C(=O)Nc3ccccc3N)cc2)Oc2ccc(N(C)C)cc2CC1=O	.	65*	59*
C[C@@H]1CN([C@H](C)CO)C(=O)c2cccc(NC(=O)C3CCCCC3)c2O[C@H]1CN(C)S(=O)(=O)c1cn(C)cn1	1	14	-31
C=CC[C@]12N=C(c3ccc(OCCCO)cc3)O[C@H]1c1ccccc1CN(CCS(=O)(=O)c1ccccc1)C2=O	-1	.	.
C[C@H](CO)N1C[C@H](C)[C@H](CN(C)S(=O)(=O)c2ccccc2)Oc2ccc(NC(=O)c3ccncc3)cc2CC1=O	-1	-3	0
C[C@@H]1CN([C@@H](C)CO)C(=O)c2cccc(NC(=O)c3ccncc3)c2O[C@H]1CN(C)Cc1ccc2c(c1)OCO2	0	4	59*
O=C(N/N=C/c1cc(I)cc(I)c1O)c1ccccc1O	-3	-105	82*
C[C@H](CO)N1C[C@H](C)[C@H](CN(C)Cc2ccc(Oc3ccccc3)cc2)Oc2ccc(NC(=O)Cc3cn(C)c4ccccc34)cc2CC1=O	.	-23	19
C[C@H](CO)N1C[C@H](C)[C@@H](CN(C)S(=O)(=O)c2cccs2)OCCCC[C@H](C)Oc2ccc(NC(=O)Cc3ccccc3)cc2C1=O	1	.	.
COc1ccc(CN(C)C[C@@H]2Oc3c(NC(=O)c4nc5ccccc5s4)cccc3C(=O)N([C@H](C)CO)C[C@H]2C)cc1	-1	-18	57*
C[C@@H]1CN([C@H](C)CO)C(=O)c2cccc(NC(=O)Nc3cccc4ccccc34)c2O[C@@H]1CN(C)Cc1ccc2c(c1)OCO2	-1	-17	-13
C[C@H]1CN([C@@H](C)CO)C(=O)c2cc(N(C)C)ccc2O[C@H]1CN(C)S(=O)(=O)c1ccc(F)cc1	0	.	-20
COc1ccc(NC(=O)N(C)C[C@@H]2Oc3ccc(NC(=O)Nc4ccc(C(F)(F)F)cc4)cc3CC(=O)N([C@@H](C)CO)C[C@@H]2C)cc1	.	-4	-2
